According to publication PMC6904836 (International Journal for Parasitology: Drugs and Drug …, 2019):
Where “and” joins values, the source holds several entries; their conditions need not be identical. Equal values may be shown once. Each block holds one compound with its values, some of them ahead of it.

Tests used:
[1] = tested on: L. guyanensis (MHOM/GY/06/PAB-3985-WR-2853/A Chan); assay: Luciferase amastigote macrophage assay in RAW 264.7; type: cell-based; details: Leishmania guyanensis, RAW264.7, 96 h, read-out: EC50 L. guyanensis
Summary of the method: (§1)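 RAW 264.7 macrophages (10,000/well) were incubated 24 h at 37 °C/5% CO2, then infected with luciferase-transfected promastigotes in DMEM + 10% HiFBS. Promastigotes were maintained in Schneider's + 20% HiFBS at 22 °C. Compounds (DMSO stock 11.5 mM) ran from 10 μg/ml in 1:2 dilutions, 0.2% DMSO final, for 96 h at 37 °C. D-luciferin was added at 150 μg/mL final for 30 min before the luminescence read. Amphotericin B control was run in octuplicate.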

[2] = tested on: L. tropica (MHOM/SU/74/K-27 WR-2995); assay: Luciferase amastigote macrophage assay in RAW 264.7; type: cell-based; details: Leishmania tropica, RAW264.7, 96 h, read-out: EC50 L. tropica
[3] = tested on: L. major (MHOM/IL/SU73/WR779); assay: Luciferase amastigote macrophage assay in RAW 264.7; type: cell-based; details: Leishmania major, RAW264.7, 96 h, read-out: EC50 L. major
Summary of the method: as §1

[4] = tested on: L. major (NIH173 (MHOM/IR/-/173)); assay: Lesion cure model, BALB/c mice infected with luciferase-expressing L. major; type: in vivo; details: BID; for bioluminescence signal (parasite load) at the infection site: vs vehicle control
[5] = tested on: L. major (MHOM/SA/85/JISH118); assay: L. major - BALB/c mouse model of CL; type: in vivo, BALB/c mice; details: for % reduction Lesion size / % reduction Parasite load: n = 5
[6] = in vitro; details: human
[7] = pH7.4; ref DNDi unpublished data; cited from earlier work
[8] = 50 mg/kg/day, compared to the untreated control
[9] = study 1, 50 mg/kg PO, 5 days, day 11 post end of treatment
[10] = study 2, 50 mg/kg PO, 10 days, day 11 post end of treatment
[11] = study 2, 50 mg/kg PO, 10 days, day 80

EC50 [1]: 30 nM | EC50 [2]: 10 nM | EC50 [3]: 30 nM
SMILES: C[C@@H]1[C@H](O)[C@@H](C)/C=C/C=C/C=C/C=C/C=C/C=C/C=C/[C@H](O[C@@H]2O[C@H](C)[C@@H](O)[C@H](N)[C@@H]2O)C[C@@H]2O[C@](O)(C[C@@H](O)C[C@@H](O)[C@H](O)CC[C@@H](O)C[C@@H](O)CC(=O)O[C@H]1C)C[C@H](O)[C@H]2C(=O)O [Amphotericin B, amphotericin B deoxycholate, reference compound]

EC50 [1]: 850 nM | EC50 [3]: 340 nM
SMILES: O=[N+]([O-])c1cn2c(n1)O[C@@H](COc1ccc(-c3ccc(F)cc3)nc1)CC2 [DNDI-0690]
lesion size reduction vs respective vehicle control ([4]; study 1, 25 mg/kg PO, 10 days, day 11 post end of treatment): 89.8% | bioluminescence signal (parasite load) at the infection site ([4]; study 1, 25 mg/kg PO, 10 days): significantly reduce

EC50 [1]: 50 nM | EC50 [6]: 181000 nM | EC50 [2]: 240 nM | EC50 [3]: 70 nM
SMILES: Cc1c(C(=O)Nc2ccc3c(c2)B(O)OC3)nnn1-c1ccccn1 [DNDI-6148]
lesion size reduction [5, 8]: no visible nodule | reduction of the parasite load as measured by qPCR [5, 8]: ~2 log-fold | % reduction Lesion size ([5]; Oral, 12.5 mg/kg, BID, 10 days): 66.7% | % reduction Parasite load ([5]; Oral, 12.5 mg/kg, BID, 10 days, qPCR day 11): 92.35% | % reduction Lesion size ([5]; Oral, 25 mg/kg, BID, 10 days): 85.4% | % reduction Parasite load ([5]; Oral, 25 mg/kg, BID, 10 days, qPCR day 11): 98.49% | % reduction Lesion size ([5]; Oral, 50 mg/kg, BID, 5 days): 43.2% | % reduction Parasite load ([5]; Oral, 50 mg/kg, BID, 5 days, qPCR): 100.00% | % reduction Lesion size ([5]; Oral, 50 mg/kg, BID, 10 days): 100.0% and 75.7% and 91.9% | % reduction Parasite load ([5]; Oral, 50 mg/kg, BID, 10 days, qPCR day 11, 50 mg/kg): 99.56% and 100.00% and 98.41% | % reduction Lesion size ([5]; Oral, 50 mg/kg, QD, 10 days): 100.0% | % reduction Parasite load ([5]; Oral, 50 mg/kg, QD, 10 days, qPCR day 11): 97.73% | % reduction Parasite load ([5]; Topical, Sat sol in PG-EtOH (1:1), 50 μl BID, 10 days, qPCR day 11): 71.49% and 99.68% | lesion size reduction vs respective vehicle control [4, 9]: 93.2% | mice clear of any detectable infection [4, 9]: 1/5 | bioluminescence signal (parasite load) at the infection site ([4]; study 1, 50 mg/kg PO, 5 days): significantly reduce | mice cured (no visible lesion), no detectable parasite load by bioluminescence [4, 10]: 3/6 | overall lesion size reduction compared to the average VC lesion size [4, 10]: 99.3% | mice cured, no detectable parasite load ([4]; study 2, 50 mg/kg PO, 10 days, day 18 post end of treatment): 6/6 | mice that had developed papules ([4]; study 2, 50 mg/kg PO, 10 days, day 61 post end of treatment): 0/5 | mice that had developed papules ([4]; study 2, 50 mg/kg PO, 10 days, day 74 post end of treatment): 1/5 | average lesion size [4, 11]: 1.98 mm^2 | mice that had developed lesions [4, 11]: 1/5 | distribution coefficient (log D), DNDi data [7]: 1.92

EC50 [1]: 380 nM | EC50 [6]: > 200000 nM | EC50 [2]: 1200 nM | EC50 [3]: 30 nM
SMILES: O=[N+]([O-])c1cn2c(n1)OC[C@H](Oc1ccc(OC(F)(F)F)cc1)C2 [DNDI-8219, (6 R)-2-Nitro-6-[4-(trifluoromethoxy)phenoxy]-6,7-dihydro-5 H-imidazo[2,1-b][1,3]oxazine]
